From ChEMBL document CHEMBL1149315, “Insertion of an aspartic acid moiety into cyclic pseudopeptides: synthesis and biological characterization of potent antagonists for the human Tachykinin NK-2 receptor” (J Med Chem, 2004)

Experiments:
Substance-K receptor = target: T1, Substance-K receptor (Homo sapiens, UniProt P21452); assay: Displacement of [125I]neurokinin A from human NK2 receptor expressed in CHOK1 cells; format: cell-based, CHO-K1
T1 sequence (P21452 whole entry): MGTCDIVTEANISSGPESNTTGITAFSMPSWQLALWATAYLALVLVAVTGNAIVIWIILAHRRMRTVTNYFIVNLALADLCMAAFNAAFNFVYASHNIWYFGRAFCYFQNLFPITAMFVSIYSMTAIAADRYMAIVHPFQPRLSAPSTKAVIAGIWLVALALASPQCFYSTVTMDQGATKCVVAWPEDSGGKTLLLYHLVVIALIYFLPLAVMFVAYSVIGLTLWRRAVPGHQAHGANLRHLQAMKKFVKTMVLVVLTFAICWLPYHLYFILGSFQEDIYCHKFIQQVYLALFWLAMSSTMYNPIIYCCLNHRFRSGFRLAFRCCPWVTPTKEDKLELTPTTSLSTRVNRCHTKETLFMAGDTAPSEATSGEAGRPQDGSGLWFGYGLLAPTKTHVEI
Procedure, shortened: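 Competition binding was run on membranes of cells stably transfected with the human receptor: U-373MG for NK-1, CHO-K1 for NK-2 and NK-3. NK-1 used [3H][Sar9]SP sulfone at 1.2 nM. Affinity is given as pKi (−log Ki).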

[1] = target: T2, Substance-K receptor (Rattus norvegicus) (UniProt P16610); assay: Antagonist activity at NK2 receptor in rat urinary bladder assessed as effect on beta-Ala8]NKA(4-10)-induced mechanical activity; format: functional; settings: filed as antagonist
T2 sequence (whole entry): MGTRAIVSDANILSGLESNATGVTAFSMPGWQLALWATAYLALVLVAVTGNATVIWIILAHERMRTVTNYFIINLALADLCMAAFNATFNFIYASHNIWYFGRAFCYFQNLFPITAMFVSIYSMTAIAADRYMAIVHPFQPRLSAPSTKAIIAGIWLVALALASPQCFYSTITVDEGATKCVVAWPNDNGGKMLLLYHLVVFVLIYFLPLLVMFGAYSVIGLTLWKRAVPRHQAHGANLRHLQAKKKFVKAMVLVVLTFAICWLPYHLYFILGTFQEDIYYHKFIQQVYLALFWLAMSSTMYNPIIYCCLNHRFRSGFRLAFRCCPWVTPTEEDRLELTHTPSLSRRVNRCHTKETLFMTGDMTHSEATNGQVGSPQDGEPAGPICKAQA
Procedure, shortened: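 Isolated smooth muscle strips were held in oxygenated (96% O2/4% CO2) Krebs–Henseleit at NaCl 119, NaHCO3 25, KH2PO4 1.2, MgSO4 1.5, CaCl2 2.5, KCl 4.7 and glucose 11 mM. Cumulative agonist concentration–response curves were run after 15 min antagonist incubation. pKB = log(dose ratio − 1) − log[antagonist], as the mean of individual values.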

SMILES	Ki (Substance-K receptor)	pKb [1]
CN1CCN(CC(=O)N[C@@H]2CC(=O)N[C@@H](Cc3c[nH]c4ccccc34)C(=O)N[C@@H](Cc3ccccc3)C(=O)N[C@H](Cc3ccccc3)CNC2=O)CC1	1.58 nM (antagonist)	8.5
O=C1C[C@H](NC2CCOCC2)C(=O)N[C@@H](Cc2c[nH]c3ccccc23)C(=O)N[C@@H](Cc2ccccc2)C(=O)N[C@H](Cc2ccccc2)CN1	6.31 nM (antagonist)	7.8
CC(=O)N1CCN([C@@H]2CC(=O)N[C@@H](Cc3c[nH]c4ccccc34)C(=O)N[C@@H](Cc3ccccc3)C(=O)N[C@H](Cc3ccccc3)CNC2=O)CC1	0.126 nM (antagonist)	9.6
O=C1C[C@@H](NC2CCSCC2)C(=O)NC[C@@H](Cc2ccccc2)NC(=O)[C@H](Cc2ccccc2)NC(=O)[C@H](Cc2c[nH]c3ccccc23)N1	0.1 nM (antagonist)	7.8
CS(=O)(=O)N1CCN([C@@H]2CC(=O)N[C@@H](Cc3c[nH]c4ccccc34)C(=O)N[C@@H](Cc3ccccc3)C(=O)N[C@H](Cc3ccccc3)CNC2=O)CC1	3.16 nM (antagonist)	9.3
O=C1C[C@@H](NC(=O)CN2CCC(O)CC2)C(=O)NC[C@@H](Cc2ccccc2)NC(=O)[C@H](Cc2ccccc2)NC(=O)[C@H](Cc2c[nH]c3ccccc23)N1	0.126 nM (antagonist)	9.1
CS(=O)(=O)N1CCC(N[C@@H]2CC(=O)N[C@@H](Cc3c[nH]c4ccccc34)C(=O)N[C@@H](Cc3ccccc3)C(=O)N[C@H](Cc3ccccc3)CNC2=O)CC1	0.0631 nM (antagonist)	9.5
CC(=O)N[C@@H]1[C@@H](O)[C@H](O)[C@@H](CO)O[C@H]1NC(=O)C[C@H](NC(C)=O)C(=O)N[C@@H]1CC(=O)N[C@@H](Cc2c[nH]c3ccccc23)C(=O)N[C@@H](Cc2ccccc2)C(=O)N[C@H](Cc2ccccc2)CNC1=O	25.1 nM (antagonist)	7.7
NS(=O)(=O)N1CCC(N[C@@H]2CC(=O)N[C@@H](Cc3c[nH]c4ccccc34)C(=O)N[C@@H](Cc3ccccc3)C(=O)N[C@H](Cc3ccccc3)CNC2=O)CC1	0.0501 nM (antagonist)	9.5
O=C1C[C@@H](NC(=O)CN2CCOCC2)C(=O)NC[C@@H](Cc2ccccc2)NC(=O)[C@H](Cc2ccccc2)NC(=O)[C@H](Cc2c[nH]c3ccccc23)N1	–	8.5
O=C1CCC(=O)N[C@@H](Cc2c[nH]c3ccccc23)C(=O)N[C@@H](Cc2ccccc2)C(=O)N[C@H](Cc2ccccc2)CN1	–	8.3
O=C1CC(NC(=O)[C@@H](O)[C@H](O)[C@@H](O[C@@H]2O[C@H](CO)[C@H](O)[C@H](O)[C@H]2O)[C@@H](O)CO)C(=O)NC[C@@H](Cc2ccccc2)NC(=O)[C@H](Cc2ccccc2)NC(=O)[C@H](Cc2c[nH]c3ccccc23)N1 (stereo partly drawn)	3.98 nM (antagonist)	8.7
O=C1C[C@@H](NC[C@H](O)[C@@H](O)[C@H](O)[C@H](O)CO)C(=O)NC[C@@H](Cc2ccccc2)NC(=O)[C@H](Cc2ccccc2)NC(=O)[C@H](Cc2c[nH]c3ccccc23)N1	0.398 nM (antagonist)	8.8
O=C1C[C@@H](NC(=O)CN2CCC[C@H]2CO)C(=O)NC[C@@H](Cc2ccccc2)NC(=O)[C@H](Cc2ccccc2)NC(=O)[C@H](Cc2c[nH]c3ccccc23)N1	0.316 nM (antagonist)	8.9
O=C1C[C@@H](N2CCC(N3CCCCC3)CC2)C(=O)NC[C@@H](Cc2ccccc2)NC(=O)[C@H](Cc2ccccc2)NC(=O)[C@H](Cc2c[nH]c3ccccc23)N1	0.2 nM (antagonist)	8.9
O=C1C[C@@H](NC(=O)CN2CC[S+]([O-])CC2)C(=O)NC[C@@H](Cc2ccccc2)NC(=O)[C@H](Cc2ccccc2)NC(=O)[C@H](Cc2c[nH]c3ccccc23)N1	0.316 nM (antagonist)	8.7
O=C1C[C@@H](NC[C@H](O)[C@H](O)[C@@H](O[C@H]2O[C@H](CO)[C@@H](O[C@@H]3O[C@@H](CO)[C@H](O)[C@@H](O)[C@@H]3O)[C@H](O)[C@H]2O)[C@H](O)CO)C(=O)NC[C@@H](Cc2ccccc2)NC(=O)[C@H](Cc2ccccc2)NC(=O)[C@H](Cc2c[nH]c3ccccc23)N1	0.501 nM (antagonist)	8.5
O=C1C[C@@H](N2CCC(N3CCOCC3)CC2)C(=O)NC[C@@H](Cc2ccccc2)NC(=O)[C@H](Cc2ccccc2)NC(=O)[C@H](Cc2c[nH]c3ccccc23)N1	0.2 nM (antagonist)	8.9
CN1CCN([C@@H]2CC(=O)N[C@@H](Cc3c[nH]c4ccccc34)C(=O)N[C@@H](Cc3ccccc3)C(=O)N[C@H](Cc3ccccc3)CNC2=O)CC1	0.398 nM (antagonist)	9.2
O=C1C[C@@H](NC[C@H](O)[C@@H](O)[C@@H](O[C@H]2O[C@H](CO)[C@@H](O)[C@H](O)[C@H]2O)[C@H](O)CO)C(=O)NC[C@@H](Cc2ccccc2)NC(=O)[C@H](Cc2ccccc2)NC(=O)[C@H](Cc2c[nH]c3ccccc23)N1	0.631 nM (antagonist)	8.5
O=C1C[C@@H](NC2CCS(=O)(=O)CC2)C(=O)NC[C@@H](Cc2ccccc2)NC(=O)[C@H](Cc2ccccc2)NC(=O)[C@H](Cc2c[nH]c3ccccc23)N1	0.158 nM (antagonist)	9.3
CN1CCC(N[C@@H]2CC(=O)N[C@@H](Cc3c[nH]c4ccccc34)C(=O)N[C@@H](Cc3ccccc3)C(=O)N[C@H](Cc3ccccc3)CNC2=O)CC1	0.2 nM (antagonist)	9
O=C1C[C@@H](NC2CC[S+]([O-])CC2)C(=O)NC[C@@H](Cc2ccccc2)NC(=O)[C@H](Cc2ccccc2)NC(=O)[C@H](Cc2c[nH]c3ccccc23)N1 (stereo partly drawn)	0.0251 nM (antagonist)	9.1
CN(C1CCOCC1)[C@@H]1CC(=O)N[C@@H](Cc2c[nH]c3ccccc23)C(=O)N[C@@H](Cc2ccccc2)C(=O)N[C@H](Cc2ccccc2)CNC1=O	0.158 nM (antagonist)	8.8
O=C1C[C@@H](NC[C@H](O)[C@@H](O)[C@H](O[C@@H]2O[C@H](CO)[C@H](O)[C@H](O)[C@H]2O)[C@H](O)CO)C(=O)NC[C@@H](Cc2ccccc2)NC(=O)[C@H](Cc2ccccc2)NC(=O)[C@H](Cc2c[nH]c3ccccc23)N1	1.26 nM (antagonist)	8.2
NC(=O)C1CCN(CC(=O)N[C@@H]2CC(=O)N[C@@H](Cc3c[nH]c4ccccc34)C(=O)N[C@@H](Cc3ccccc3)C(=O)N[C@H](Cc3ccccc3)CNC2=O)CC1	0.501 nM (antagonist)	9.2
CC(=O)N[C@@H](CN[C@@H]1CC(=O)N[C@@H](Cc2c[nH]c3ccccc23)C(=O)N[C@@H](Cc2ccccc2)C(=O)N[C@H](Cc2ccccc2)CNC1=O)[C@@H](O)[C@H](O)[C@H](O)CO	2 nM (antagonist)	8.1
NC1CCN([C@@H]2CC(=O)N[C@@H](Cc3c[nH]c4ccccc34)C(=O)N[C@@H](Cc3ccccc3)C(=O)N[C@H](Cc3ccccc3)CNC2=O)CC1	5.01 nM (antagonist)	8.5
CC(=O)N[C@H]1[C@H](NC(=O)CCC(=O)N[C@@H]2CC(=O)N[C@@H](Cc3c[nH]c4ccccc34)C(=O)N[C@@H](Cc3ccccc3)C(=O)N[C@H](Cc3ccccc3)CNC2=O)O[C@H](CO)C(O)[C@@H]1O (single isomer, unassigned)	1.58 nM (antagonist)	7.6
O=C1C[C@@H](NC(=O)CN2CCC(N3CC[S+]([O-])CC3)CC2)C(=O)NC[C@@H](Cc2ccccc2)NC(=O)[C@H](Cc2ccccc2)NC(=O)[C@H](Cc2c[nH]c3ccccc23)N1	0.251 nM (antagonist)	9
